# Results reported in ChEMBL document CHEMBL5316336, “Development of Human Carbonic Anhydrase II Heterobifunctional Degraders” (J Med Chem, 2023).
# The source made the active and inactive calls. No cut-off for these calls is given here.
# Experiments:
# Assay type in all cases: cell-based
# [1] = target: T1, Protein cereblon/Carbonic anhydrase 2 (Homo sapiens, UniProt P00918+Q96SW2); test: Protac activity at CRBN/CA-2 in HEK293 cells assessed as degradation of carbonic anhydrase-2
# In short: (§1)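 Nine-point dose response, 5 pM to 15 μM, in HEK293 cells for 24 h before lysis, three biological replicates; Western blot with hCAII normalized to β-actin and DMSO vehicle. DC50 (95% CI) and DMax from least-squares sigmoidal fit of concentrations below the hook region; log(inhibitor) vs response, three-parameter fit.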
# [2] = target: T1, Protein cereblon/Carbonic anhydrase 2; test: Protac activity at CRBN/CA-2 in HEK293 cells assessed as degradation of carbonic anhydrase-2 at 15 uM measured after 24 hrs by Western blot analysis relative to control
# In short: (§2)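 HEK293 cells (DMEM, 10% FBS, 37 °C, 5% CO2) plated at 2 × 10⁶/well, dosed in DMSO (0.5% final) 24 h before lysis at ~90% confluency. 30–50 μg lysate protein on SDS-PAGE, blotted with anti-hCAII and anti-β-actin, Cy5 secondary. hCAII/β-actin ratio normalized to DMSO wells, as % DMSO.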
# [3] = target: T1, Protein cereblon/Carbonic anhydrase 2; test: Protac activity at CRBN/CA-2 in HEK293 cells assessed as degradation of carbonic anhydrase-2 measured after 24 hrs by Western blot analysis; settings: dose <= 15.0 µM; in short: as §1
# [4] = target: Carbonic anhydrase 2 (Homo sapiens) (UniProt P00918); test: Induction of in carbonic anhydrase-2 HEK293 cells assessed as degradation of carbonic anhydrase-2 at 5 uM measured after 24 hrs by Western blot analysis; in short: as §2
# [5] = target: T1, Protein cereblon/Carbonic anhydrase 2; test: Protac activity at CRBN/CA-2 in HEK293 cells assessed as degradation of carbonic anhydrase-2 at 50 nM preincubated for 1 hr with acetazolamide followed by compound addition and measured after 6 hrs by Western blot analysis
# [6] = target: T1, Protein cereblon/Carbonic anhydrase 2; test: Protac activity at CRBN/CA-2 in HEK293 cells assessed as degradation of carbonic anhydrase-2 at 50 nM by Western blot analysis; settings: time lower 0.0 hrs, time upper […]
# In short: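 HEK293 cells given 50 nM compound for 0–48 h time course; hCAII abundance by Western blot, hCAII/β-actin normalized to DMSO vehicle.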
# [7] = target: T1, Protein cereblon/Carbonic anhydrase 2; test: Protac activity at CRBN/CA-2 in HEK293 cells assessed as degradation of carbonic anhydrase-2 at 50 nM preincubated for 1 hr with lenalidomide followed by compound addition and measured after 6 hrs by Western blot analysis
# [8] = target: T1, Protein cereblon/Carbonic anhydrase 2; test: Protac activity at CRBN/CA-2 in HEK293 cells assessed as degradation of carbonic anhydrase-2 at 50 pM measured after 24 hrs by Western blot analysis; in short: as §2
# [9] = target: T1, Protein cereblon/Carbonic anhydrase 2; test: Protac activity at CRBN/CA-2 in HEK293 cells assessed as degradation of carbonic anhydrase-2 at 50 nM preincubated for 1 hr with MG-132 followed by compound addition and measured after 6 hrs by Western blot analysis
# In short: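 HEK293 cells pretreated 1 h with MG-132 at 1 μM, then 50 nM compound for 6 h; hCAII by Western blot, hCAII/β-actin relative to DMSO controls.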
structure (smiles),measurement,setting,value
NS(=O)(=O)c1ccc(C(=O)NCCCOCCCCOCCCNc2cccc3c2C(=O)N(C2CCC(=O)NC2=O)C3=O)cc1 (stereo not given),EC50,[1],5 nM
same,Activity,[2],100%
same,Activity,[3],Dose-Dependent Effect
CN1C(=O)CCC(N2C(=O)c3cccc(NCCCOCCOCCOCCCNC(=O)c4ccc(S(N)(=O)=O)cc4)c3C2=O)C1=O (stereo not given),Activity,[4],inactive
CS(=O)(=O)c1ccc(C(=O)NCCCOCCCCOCCCNc2cccc3c2C(=O)N(C2CCC(=O)NC2=O)C3=O)cc1 (stereo not given),Activity,[4],inactive
CS(=O)(=O)c1ccc(C(=O)NCCCOCCOCCOCCCNc2cccc3c2C(=O)N(C2CCC(=O)NC2=O)C3=O)cc1 (stereo not given),Activity,[4],inactive
NS(=O)(=O)c1ccc(C(=O)NCCCCCCCCCCCCNc2cccc3c2C(=O)N(C2CCC(=O)NC2=O)C3=O)cc1 (stereo not given),Activity,[5],inactive
same,Activity,[6],Dose-Dependent Effect
same,Activity,[7],inactive
same,Activity,[8],Active
same,Activity,[9],inactive
CN1C(=O)CCC(N2C(=O)c3cccc(NCCCOCCCCOCCCNC(=O)c4ccc(S(N)(=O)=O)cc4)c3C2=O)C1=O (stereo not given),Activity,[4],inactive
NS(=O)(=O)c1ccc(C(=O)NCCCOCCOCCOCCCNc2cccc3c2C(=O)N(C2CCC(=O)NC2=O)C3=O)cc1 (stereo not given),EC50,[1],245 nM
same,Activity,[2],100%
same,Activity,[3],Dose-Dependent Effect
